Data: ChEMBL document CHEMBL1811767, “Quinoxalin-2(1H)-one derivatives as inhibitors against hepatitis C virus” (J Med Chem, 2011)
The source made the active and inactive calls. No cut-off for these calls is given here.

Columns and labels:
Hepatitis C virus [1] = experiment: Antiviral activity against Hepatitis C virus infected in human Huh7ET cells assessed as inhibition of dicistronic viral RNA replication at 20 uM after 72 hrs by luciferase reporter gene assay; format: functional, Hepacivirus hominis, Huh-7; design: scale not given: the % may be the effect or the level left
Method in brief: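 Primary screen at single 20 μM in replicon Huh 7 ET cells (5000/well, DMEM without G418, overnight seeding). After 72 h exposure, replicon luciferase measured with Steady-Glo. Value expressed as percent inhibition relative to control cells.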

[2] = Cytotoxicity against human Huh7ET cells at 20 uM by CytoTox-one cell proliferation assay; format: cell-based; settings: huh-7, 20 µM
Method in brief: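 Huh 7 ET replicon cells exposed to single 20 μM for 72 h in primary screen; viability by tetrazolium-based CytoTox-1 assay, reported as percent relative to control cells.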

[3] = Selectivity index, ratio of IC50 for human Huh7ET cells to EC50 for Hepatitis C virus; format: toxicity, cell-based, Huh-7; settings: read-out: Ratio IC50/EC50
Method in brief: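 SI taken as IC50 (CytoTox-1 viability, Huh 7 ET replicon cells, 72 h) divided by EC50 (replicon luciferase, same cells and exposure); each from four-replicate averages.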

Hepatitis C virus [4] = experiment: Antiviral activity against Hepatitis C virus infected in human Huh7ET cells assessed as inhibition of dicistronic viral RNA replication after 72 hrs by luciferase reporter gene assay; format: functional, organism-based, Hepacivirus hominis; settings: Huh-7, 72 h
Method in brief: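 HCV replicon Huh 7 ET cells seeded 5000/well in DMEM without G418 overnight; compounds dissolved in DMSO, diluted in DMEM, dose-response. After 72 h, replicon-derived luciferase read by Steady-Glo. Mean of four replicates; EC50 = concentration inhibiting HCV RNA replication by 50%.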

[5] = Cytotoxicity against human Huh7ET cells by CytoTox-one cell proliferation assay; format: cell-based; settings: Huh-7
Method in brief: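 Parallel plate of replicon Huh 7 ET cells (5000/well, DMEM without G418), compounds from DMSO stocks diluted in DMEM, 72 h. Viability by tetrazolium-based CytoTox-1 proliferation assay. Mean of four replicates; IC50 = concentration decreasing cell viability by 50%.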

Hepacivirus hominis [6] = experiment: Inhibition of Hepatitis C virus protease
Hepacivirus hominis [7] = experiment: Inhibition of Hepatitis C virus NS5B polymerase

| Structure (SMILES) | Activity (Hepatitis C virus [1]) [%] | Cell viability relative to control [2] [%] | selectivity ratio [3] | EC50 (Hepatitis C virus [4]) [µM] | IC50 [5] [µM] | inhibition (Hepacivirus hominis [6]) | inhibition (Hepacivirus hominis [7]) |
| --- | --- | --- | --- | --- | --- | --- | --- |
| O=c1cnc2cc(N3CCCCC3)c(Nc3nc(-c4ccccc4)cs3)cc2[nH]1 | 9 | 35.1 |  |  |  |  |  |
| CCN(c1cc2ncc(=O)[nH]c2cc1Nc1nc(-c2ccccc2)cs1)C1CCCCC1 | 35 | 58 |  |  |  |  |  |
| O=c1cnc2cc(OC3CCCCC3)c(Nc3nc(-c4ccccc4)cs3)cc2[nH]1 | 4.9 | 74.4 |  |  |  |  |  |
| CN(c1cc2c(cc1Nc1nc(-c3ccccc3)cs1)[nH]c(=O)c1cccn12)C1CCCCC1 |  |  | 9.9 | 1.82 | 18 |  |  |
| CCOC(=O)C1CCN(c2cc3ncc(=O)[nH]c3cc2Nc2nc(-c3ccccc3)cs2)CC1 | 37.6 | 59.6 |  |  |  |  |  |
| CN(c1cc2ncc(=O)[nH]c2cc1N1CC(=O)N(c2ccccc2)C1=S)C1CCCCC1 |  |  | 1.4 | 2.21 | 2.99 |  |  |
| CN(c1cc2ncc(=O)[nH]c2cc1NC(=N)NCc1ccccc1)C1CCCCC1 |  |  | 0.87 | 11.4 | 9.94 |  |  |
| CN(c1cc2ncc(=O)[nH]c2cc1Nc1nc(-c2cccs2)cs1)C1CCCCC1 |  |  | < 3.6 | > 20 | 71.3 |  |  |
| CN(c1cc2ncc(=O)[nH]c2cc1NC(=S)NC(=O)c1ccc(OC(F)(F)F)cc1)C1CCCCC1 |  |  | 2.78 | 2.33 | 6.47 |  |  |
| CN(c1cc2ncc(=O)[nH]c2cc1Nc1nc(-c2ccc(F)cc2)cs1)C1CCCCC1 |  |  | 1.9 | 5.26 | 9.92 |  |  |
| O=c1cnc2cc(N3CCN(c4ccc(F)cc4)CC3)c(Nc3nc(-c4ccccc4)cs3)cc2[nH]1 | 35 | 84.3 |  |  |  |  |  |
| CN(c1cc2ncc(=O)[nH]c2cc1Nc1nc(-c2ccccc2)cs1)C1CCCCC1 |  |  | 37.4 | 1.67 | 62.5 | inactive | inactive |
| COc1cc(C(=O)NC(=S)Nc2cc3[nH]c(=O)cnc3cc2N(C)C2CCCCC2)cc(OC)c1OC |  |  | 3.1 | 5.16 | 15.9 |  |  |
